From ChEMBL document CHEMBL1795216, “Synthesis and biological evaluations of novel apocynin analogues” (Eur J Med Chem, 2011) come the findings set out here.

The source made the active and inactive calls. The calls are words filed in the database; no cut-off is given here.

Holding throughout (type): functional, cell-based
In assay [1] the test system is RAW264.7. Nature of the assay: Antioxidant activity in lipopolysaccharide-stimulated mouse RAW264.7 cells assessed as decrease in ROS level using DCFH-DA by fluorescence assay. In outline:
(§1)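 RAW 264.7 cells (DMEM, 10% FBS, penicillin-streptomycin) seeded for 24 h, then treated with compounds at […] with or without LPS […]. Loaded with […] DCFH-DA for 20 min at 37 °C in 5% CO2, washed three times with PBS. Fluorescence read at ex488/em525 by laser scanning microscopy and quantified on a microplate reader.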

Assay [2] concerns RAW264.7. Kind of assay: Protection against LPS-induced cytotoxicity in mouse RAW264.7 cells assessed as cell viability at 0.1 to 100 uM pretreated for 1 hr before LPS challenge measured after 24 hrs by MTT assay. In outline: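 RAW 264.7 cells seeded at 10⁴/well in 96-well plates and grown 24 h at 37 °C, 5% CO2. Pretreated with compounds at […] for 1 h, washed, then exposed to LPS for 24 h. MTT 0.5 mg/ml added for 4 h, formazan dissolved in DMSO, absorbance read at 570 nm.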
(In general: Tetrazolium dyes change colour on reduction, which living cells bring about.)

Assay [3] concerns RAW264.7. Kind of assay: Inhibition of LPS-induced P67phox protein expression in mouse RAW264.7 cells compound pretreated for 1 hr before LPS challenge by Western blot analysis. In outline: (§2)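 RAW 264.7 cells pretreated 1 h with compound at […], then stimulated with LPS […] for 24 h. Cytoplasmic extracts run on 12% SDS gel and transferred to PVDF. Membranes blocked in 5% nonfat milk/TBS, probed overnight at 4 °C with mouse anti-p67phox and β-actin (1:2000). HRP anti-mouse secondary 1 h at room temperature, ECL detection.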
A general note: In western blotting, separated proteins are transferred to a membrane and probed.

Assay [4] relates to RAW264.7. Kind of assay: Antioxidant activity in lipopolysaccharide-stimulated mouse RAW264.7 cells assessed as decrease in ROS level at 0.1 to 10 uM using DCFH-DA by fluorescence assay. In outline:
as §1

Assay [5] relates to RAW264.7. Nature of the assay: Inhibition of LPS-induced P67phox protein expression in mouse RAW264.7 cells up to 10 uM pretreated for 1 hr before LPS challenge by Western blot analysis. In outline:
as §2

For `COc1cc(C(C)=O)cc(CNc2cc(C(C)=O)cc(OC)c2O)c1O`, the Activity result in assay [1] was “Dose-dependent effect”. Moreover, the result in assay [2] was Active. Moreover, the inhibition entry in assay [3] was “Dose-dependent effect”.

For `COc1cc(C(C)=O)cc(/C=[N+](\[O-])C(C)(C)C)c1O`, the outcome in assay [4] was inactive. In addition, the inhibition result in assay [5] is “inactive”.

As to `COc1cc(C(C)=O)cc(NC(=O)CCCC[C@@H]2CCSS2)c1O`, the Activity entry in assay [1] was “Dose-dependent effect”. Besides, the result in assay [2] was Active. For the same compound, the inhibition entry in assay [3] is “Dose-dependent effect”.

As to `COc1cc(C(C)=O)ccc1O`, the outcome in assay [4] and in assay [2] was inactive. The inhibition entry in assay [5] was “inactive”.
